Screening data (PubChem BioAssay)
aDG glyco up: alpha-DG glycosylation activation; Pro5-aDG cells, alpha-DG glycosylation AlphaScreen (IIH6); 0% Pro5, 100% B10-LARGE cell signal; activation, % at 10 µM; 360,000 tested, 0.22% active;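 active means activation of at least 8% versus controls, or a plate z-score of at least 8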;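 further: Pro5 are CHO cells carrying HIG-tagged alpha-DG that lacks glycosylation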
NPR1 activator: GC-A (human) enzyme activation | P16066 | HEK293 GC-A cells, cGMP TR-FRET, EC30 ANP; 0% at EC30 ANP, 100% saturating ANP | activation, % at 10 µM | 370,000 tested, 0.14% active; in the data active means activation above about 40%
GC-B act: GC-B (human) receptor activation; P20594; HEK293-GC-B cells, CNP EC30, cGMP TR-FRET; 0% at EC30 CNP, 100% saturating CNP; activation, % at 10 µM; 370,000 tested, 0.11% active; AID 1920062;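 active means activation at 10 µM reaching about 35% in either raw or pattern-adjusted values, limit read from the data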
GRIN3A LBD mod: modulates the human NR3A ligand-binding domain. NR3A LBD differential scanning fluorimetry, Tm shift; 0% = protein alone, 100% = glycine-bound protein. Tm shift relative to glycine control, % at 25 µM. 340,000 tested, 2.5% active. AID 1259313;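 active means melting temperature shift of at least 10% of the positive control shift, at one fixed dose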
GASC-1 inh: blocks human GASC-1 demethylase activity. Q9H3R0. GST-JMJD2C(1-420) H3K9me3 demethylation, DELFIA europium. inhibition, % at 2.35 µM. 330,000 tested, 0.069% active;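 active means more than half of a compound's replicate wells show inhibition beyond 50%, single wells judged on their own value; inconclusive means some, but no more than half, of replicates pass 50% inhibition; inactive means no replicate passes 50% inhibition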;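 further: signal counts dimethyl H3K9 product captured on neutravidin plate; 0% = median of DMSO wells and 100% = 0.3 times that DMSO median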
Hep lipid drop: modulators of hepatic lipid droplet formation; inhibition, % at 6.5 µM; 240,000 tested, 0.4% active; AID 1656; AML12 mouse hepatocytes, oleate lipid droplets, BODIPY imaging;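 active means lipid droplet intensity inhibited by at least 50%, with more than 500 cells counted; inconclusive means wells with under 300 cells, treated as cytotoxic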
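Material: mouse AML12 hepatocyte cell line, fixed after treatment; Timing: compound with oleate, overnight; Technique: high-content imaging of BODIPY-stained droplets and DAPI nuclei; Probe or stimulus: oleate, 100 µM final; Dosing: compound at 6.5 µM only.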
Active calls of the source: *; ? = inconclusive; nt = no result given. The list is not random: actives were taken first. Their share in the collection is about 3%.

SMILES	aDG glyco up	NPR1 activator	GC-B act	GRIN3A LBD mod	GASC-1 inh	Hep lipid drop
Cc1ccc2nc(-c3ccc(NS(=O)(=O)c4ccc(F)cc4)cc3)sc2c1	0	4	-6	31*	3	-16
COc1ccc(NC(=O)NCCC2=CCCCC2)cc1	0	0	2	31*	-2	-14
Cc1nn(-c2ccccc2)c2sc(C(=O)N3CCN(S(=O)(=O)c4ccc(Br)s4)CC3)cc12	nt	-1	-5	nt	nt	nt
CCN(CC(=O)Nc1ccc(NC(C)=O)cc1)C(=O)/C=C/c1ccc2c(c1)OCO2	0	-2	-1	31*	8	nt
OC[C@@H]1CN(CCN2CCOCC2)C[C@H](n2cnc3c(N4CCCC4)ncnc32)O1	0	4	7	nt	nt	nt
COc1ccc(CCN(C)C(=O)CNC(=O)Cc2cccc3ccccc23)cc1OC	0	0	-3	0	1	13
O=C(Nc1ccccc1)c1cc2ccc3ccccc3c2s1	0	-8	-5	33*	-1	-22
C[C@@H]1CCN(C2CC2)S(=O)(=O)c2ccc(N3CC[C@@H](N(C)C)C3)cc2O1	nt	1	2	nt	nt	nt
O=S(=O)(N/N=C\c1cn(-c2ccccc2)nc1-c1ccccc1)c1ccccc1	0	4	-3	20*	-7	nt
C=CCn1c(N)c(-c2nc3ccccc3n2C)sc1=S	0	16	16	1	50*	1
CCN1C(=O)C(CC(=O)Nc2ccc(OC)cc2)N(Cc2ccc(OC)c(OC)c2)C1=S (stereo not drawn)	0	-1	4	5	-4	-18
C#CCOCCOCCOCCNc1nc(N2CCN(C(=O)CCCCCCCCCCNC(=O)[C@H](CO)n3cc(CCCSC)nn3)CC2)nc(N2CCN(C(=O)CCCCCCCCCCNC(=O)[C@H](CCCCN)n3cc(CCO)nn3)CC2)n1	0	1	-1	28*	-29	nt
Cc1cc(C)c(OC2(c3ccccc3)OC(=O)c3ccccc32)c(C)c1 (stereo not drawn)	0	-4	-6	16*	4	nt
COc1ccccc1NC(=O)c1ccc2c(c1)OCO2	0	4	0	0	-2	-7
CCOCCCNC(=O)/C(C#N)=C/c1ccc(Cl)c([N+](=O)[O-])c1	0	55*	5	2	0	6
Cc1cc(N2CCOCC2)n2nc(C(F)(F)F)c(-c3ccccc3)c2n1	0	-1	-1	1	3	37
CCN(CC)CCNC(=O)C(Oc1ccccc1)Oc1ccccc1	0	-21	-10	31*	-3	-1
CCCCN1C(=O)N2Cc3ccccc3C2CS1(=O)=O (stereo not drawn)	nt	-1	-1	nt	nt	nt
Nc1c(C(=O)Nc2ccccc2)c2nc3ccccc3nc2n1-c1ccc(O)cc1	2	5	1	21*	-1	34
CCOc1ccc2nc(NS(=O)(=O)c3ccc4c(c3)n(C)c(=O)n4C)sc2c1	0	4	-7	29*	8	-2
C/C(=N\Nc1nc(N)cc(Cl)n1)c1ccc(F)cc1	0	-2	3	1	-7	7
O=S1(=O)c2c(cccc2N2CCSCC2)Oc2ccccc2CN1Cc1cn(Cc2ccc(C(F)(F)F)cc2)nn1	nt	3	4	nt	nt	nt
CCCCNC(=S)Nc1ccc(-c2nc3ccc(C)cc3s2)cc1	0	3	3	31*	2	15
CCCCC(=O)N1CCN(C(=O)c2ccc3c(c2)nc(C)n3C2CCCC2)CC1	nt	-1	-1	nt	nt	nt
N#CCCN(Cc1ccccc1)C(CCc1ccccc1)C(=O)NC1CCCCC1 (stereo not drawn)	0	-8	-3	nt	nt	nt
SMILES	aDG glyco up	NPR1 activator	GC-B act	GRIN3A LBD mod	GASC-1 inh	Hep lipid drop
O=C(CSc1nnc(-c2cccs2)n1Cc1ccco1)Nc1ccc(OCc2ccccc2)cc1	nt	0	7	nt	nt	nt
COc1cccc(/C=C/C(=O)Nc2ccc(C(=O)Nc3cccc(S(N)(=O)=O)c3)cc2)c1OC	0	-6	2	39*	2	3
Cc1cc(C)c(NC(=O)COC(=O)C2CCN(c3ccc(C(F)(F)F)cn3)CC2)c(Cl)c1	1	-3	-1	-1	-4	nt
CCc1ccc(OC(C)C(=O)Nc2ccccc2C(=O)N2CCOCC2)cc1 (stereo not drawn)	0	-2	1	7	1	-10
Cc1cc(NS(=O)(=O)c2ccc(NC(=O)Cc3ccc(Cl)c(Cl)c3)cc2)on1	nt	0	0	nt	nt	nt
Cc1ccc(-c2nn(-c3ccccc3)cc2/C=N/O)cc1	0	10	4	-9	-6	nt
O=C(Nc1ccc(-c2cn3ccsc3n2)cc1)C1CC1	0	-3	-5	15*	14	nt
CNc1oc(-c2ccccc2F)nc1S(=O)(=O)c1ccc(C)cc1	0	2	4	13*	1	-30
Cc1ccc(NS(=O)(=O)c2ccc(NC(=O)C(C)Sc3ccc(Cl)cc3)cc2)c(C)c1 (stereo not drawn)	3	-3	0	13*	-5	-36
Cc1ccccc1N1CCN(C(=O)CN2C(=O)CC(C)(C)S(=O)(=O)c3ccccc32)CC1	nt	3	0	nt	nt	nt
Cc1ccc(CN2CCCCC(NC(=O)c3cccc([N+](=O)[O-])c3)C2=O)cc1 (stereo not drawn)	nt	0	0	nt	nt	nt
O=C(CSc1nc(Nc2ccccc2)nc(N2CCOCC2)n1)Nc1ccc([N+](=O)[O-])cc1	0	6	11	15*	-2	9
COc1ccc2cc(C(=O)Nc3ccccc3)sc(=O)c2c1OC	0	1	4	22*	-1	11
CCOc1ccc(C(=O)NC(=S)Nc2ncccc2C)cc1[N+](=O)[O-]	0	-2	0	0	7	26
Cc1ccc(C)c(S(=O)(=O)Nc2ccc(C(=O)N3CCCCC3)cc2)c1	0	3	1	14*	35	-20
COc1cccc(NC(=O)Nc2nc(-c3ccc(OC)c(OC)c3)cs2)c1	0	5	-9	23*	-17	-8
Nc1ccc(C(=O)n2c3ccccc3c3ccccc32)cc1	3	50*	-9	0	-72	?
CCOC(=O)CC[C@@]1(C(=O)OCC)C[C@@H](CC(=O)NCc2cccs2)C(=O)N2CCCC=C21	nt	-2	-1	nt	nt	nt
Cc1ccc(/C=C2\CCC3=C2OC(N)=C(C#N)C3c2ccc(C)cc2)cc1 (stereo not drawn)	0	nt	nt	-4	-3	nt
O=C(c1ccccc1C(=O)N1CCN(c2ccccc2F)CC1)N1CCN(c2ccccc2F)CC1	0	2	6	-1	-2	0
COC(=O)[C@H]1C[C@@]2(N3CCCCC3)c3ccccc3N[C@H]2N1S(=O)(=O)c1ccc(C)cc1	nt	-5	-1	nt	nt	nt
O=C(COC(=O)c1cc[n+]([O-])cc1)Nc1cccc(F)c1	0	0	2	0	9	nt
O=C(Nc1nc2ccc(Cl)cc2s1)c1cccc(N2C(=O)CCC2=O)c1	0	74*	-5	-3	-1	nt
O=C(N/N=C/c1ccc(OCc2ccc(F)cc2)cc1)c1ccccc1	1	-5	-2	8	8	-3
